# Source: ChEMBL document CHEMBL3046615, “Isolation of nematicidal compounds from Tagetes patula L. yellow flowers: structure-activity relationship studies against cyst nematode Heterodera zeae infective stage larvae” (2011)
# The source made the active and inactive calls. The calls are words filed in the database; no cut-off is given here.
# Assays:
# Heterodera zeae [1] = experiment: Nematicidal activity against Heterodera zeae infective stage larvae assessed as nematode mortality at 5% under dark conditions measured 5 to 60 min post dose by stereoscopic microscopy; format: functional, organism-based
# Summary of the method: (§1)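 H. zeae freshly hatched second-stage juveniles, 100 per plate, three replicates, at 28 ± 2 °C under light or in a dark box. Dilutions are % of a stock: 30 mg/mL for extracts/fractions, 1 mg/mL for pure compounds. Methanol-, DMSO- or water-soluble samples were tested in glass cavity blocks. Petroleum ether-soluble samples were air-dried in the block and covered with agar pieces bearing cultured larvae. Mortality was followed over 5–60 min; each value is the mean of three experiments.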
# Heterodera zeae [2] = experiment: Nematicidal activity against Heterodera zeae infective stage larvae assessed as nematode mortality at 1% under light conditions measured 72 hr post dose by stereoscopic microscopy; format: functional
# Summary of the method: (§2)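 Freshly hatched H. zeae second-stage juveniles, 100 per Petri plate, three replicates. Samples in MeOH, DMSO or water were tested in glass cavity blocks; petroleum ether samples were dried onto the block and larvae transferred on agar pieces. Percentages are dilutions of 30 mg/mL stocks (extracts/fractions) or 1 mg/mL stocks (pure compounds). Incubated at 28 ± 2 °C in light or dark box; mortality averaged over three replicates.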
# Heterodera zeae [3] = experiment: Nematicidal activity against Heterodera zeae infective stage larvae assessed as nematode mortality at 1% under dark conditions measured 48 hr post dose by stereoscopic microscopy; format: functional; summary of the method: as §2
# Heterodera zeae [4] = experiment: Nematicidal activity against Heterodera zeae infective stage larvae assessed as nematode mortality at 1% under dark conditions measured 72 hr post dose by stereoscopic microscopy; format: functional; summary of the method: as §2
# Heterodera zeae [5] = experiment: Nematicidal activity against Heterodera zeae infective stage larvae assessed as nematode mortality at 0.125% under light conditions measured 5 to 60 min post dose by stereoscopic microscopy; format: functional, organism-based; summary of the method: as §1
# Heterodera zeae [6] = experiment: Nematicidal activity against Heterodera zeae infective stage larvae assessed as nematode mortality at 0.5% under light conditions measured 48 hr post dose by stereoscopic microscopy; format: functional; summary of the method: as §2
# Heterodera zeae [7] = experiment: Nematicidal activity against Heterodera zeae infective stage larvae assessed as nematode mortality at 0.125% under light conditions measured 72 hr post dose by stereoscopic microscopy; format: functional; summary of the method: as §2
# Heterodera zeae [8] = experiment: Nematicidal activity against Heterodera zeae infective stage larvae assessed as nematode mortality at 1% under dark conditions measured 24 hr post dose by stereoscopic microscopy; format: functional; summary of the method: as §2
# Heterodera zeae [9] = experiment: Nematicidal activity against Heterodera zeae infective stage larvae assessed as nematode mortality at 0.125% under light conditions measured 48 hr post dose by stereoscopic microscopy; format: functional; summary of the method: as §2
# Heterodera zeae [10] = experiment: Nematicidal activity against Heterodera zeae infective stage larvae assessed as nematode mortality at 0.25% under light conditions measured 5 to 60 min post dose by stereoscopic microscopy; format: functional, organism-based; summary of the method: as §1
# Heterodera zeae [11] = experiment: Nematicidal activity against Heterodera zeae infective stage larvae assessed as nematode mortality at 0.25% under dark conditions measured 5 to 60 min post dose by stereoscopic microscopy; format: functional, organism-based; summary of the method: as §1
# Heterodera zeae [12] = experiment: Nematicidal activity against Heterodera zeae infective stage larvae assessed as nematode mortality at 0.5% under dark conditions measured 5 to 60 min post dose by stereoscopic microscopy; format: functional, organism-based; summary of the method: as §1
# Heterodera zeae [13] = experiment: Nematicidal activity against Heterodera zeae infective stage larvae assessed as nematode mortality at 0.5% under light conditions measured 5 to 60 min post dose by stereoscopic microscopy; format: functional, organism-based; summary of the method: as §1
# Heterodera zeae [14] = experiment: Nematicidal activity against Heterodera zeae infective stage larvae assessed as nematode mortality at 0.125% under dark conditions measured 48 hr post dose by stereoscopic microscopy; format: functional; summary of the method: as §2
# Heterodera zeae [15] = experiment: Nematicidal activity against Heterodera zeae infective stage larvae assessed as nematode mortality at 0.25% under dark conditions measured 48 hr post dose by stereoscopic microscopy; format: functional; summary of the method: as §2
# Heterodera zeae [16] = experiment: Nematicidal activity against Heterodera zeae infective stage larvae assessed as nematode mortality at 0.5% under dark conditions measured 48 hr post dose by stereoscopic microscopy; format: functional; summary of the method: as §2
# Heterodera zeae [17] = experiment: Nematicidal activity against Heterodera zeae infective stage larvae assessed as nematode mortality at 1% under light conditions measured 48 hr post dose by stereoscopic microscopy; format: functional; summary of the method: as §2
# Heterodera zeae [18] = experiment: Nematicidal activity against Heterodera zeae infective stage larvae assessed as nematode mortality at 0.5% under dark conditions measured 72 hr post dose by stereoscopic microscopy; format: functional; summary of the method: as §2
# Heterodera zeae [19] = experiment: Nematicidal activity against Heterodera zeae infective stage larvae assessed as nematode mortality at 1% under light conditions measured 5 to 60 min post dose by stereoscopic microscopy; format: functional, organism-based; summary of the method: as §1
# Heterodera zeae [20] = experiment: Nematicidal activity against Heterodera zeae infective stage larvae assessed as nematode mortality at 0.25% under dark conditions measured 24 hr post dose by stereoscopic microscopy; format: functional; summary of the method: as §2
# Heterodera zeae [21] = experiment: Nematicidal activity against Heterodera zeae infective stage larvae assessed as nematode mortality at 0.25% under light conditions measured 72 hr post dose by stereoscopic microscopy; format: functional; summary of the method: as §2
# Heterodera zeae [22] = experiment: Nematicidal activity against Heterodera zeae infective stage larvae assessed as nematode mortality at 0.25% under light conditions measured 48 hr post dose by stereoscopic microscopy; format: functional; summary of the method: as §2
# Heterodera zeae [23] = experiment: Nematicidal activity against Heterodera zeae infective stage larvae assessed as nematode mortality at 0.5% under light conditions measured 24 hr post dose by stereoscopic microscopy; format: functional; summary of the method: as §2
# Heterodera zeae [24] = experiment: Nematicidal activity against Heterodera zeae infective stage larvae assessed as nematode mortality at 0.125% under dark conditions measured 72 hr post dose by stereoscopic microscopy; format: functional; summary of the method: as §2
# Heterodera zeae [25] = experiment: Nematicidal activity against Heterodera zeae infective stage larvae assessed as nematode mortality at 0.125% under light conditions measured 24 hr post dose by stereoscopic microscopy; format: functional; summary of the method: as §2
# Heterodera zeae [26] = experiment: Nematicidal activity against Heterodera zeae infective stage larvae assessed as nematode mortality at 0.25% under dark conditions measured 72 hr post dose by stereoscopic microscopy; format: functional; summary of the method: as §2
# Heterodera zeae [27] = experiment: Nematicidal activity against Heterodera zeae infective stage larvae assessed as nematode mortality at 0.25% under light conditions measured 24 hr post dose by stereoscopic microscopy; format: functional; summary of the method: as §2
# Heterodera zeae [28] = experiment: Nematicidal activity against Heterodera zeae infective stage larvae assessed as nematode mortality at 5% under light conditions measured 5 to 60 min post dose by stereoscopic microscopy; format: functional, organism-based; summary of the method: as §1
# Heterodera zeae [29] = experiment: Nematicidal activity against Heterodera zeae infective stage larvae assessed as nematode mortality at 0.125% under dark conditions measured 24 hr post dose by stereoscopic microscopy; format: functional; summary of the method: as §2
# Heterodera zeae [30] = experiment: Nematicidal activity against Heterodera zeae infective stage larvae assessed as nematode mortality at 2% under dark conditions measured 5 to 60 min post dose by stereoscopic microscopy; format: functional, organism-based; summary of the method: as §1
# Heterodera zeae [31] = experiment: Nematicidal activity against Heterodera zeae infective stage larvae assessed as nematode mortality at 2% under light conditions measured 5 to 60 min post dose by stereoscopic microscopy; format: functional, organism-based; summary of the method: as §1
# Heterodera zeae [32] = experiment: Nematicidal activity against Heterodera zeae infective stage larvae assessed as nematode mortality at 0.5% under light conditions measured 72 hr post dose by stereoscopic microscopy; format: functional; summary of the method: as §2
# Heterodera zeae [33] = experiment: Nematicidal activity against Heterodera zeae infective stage larvae assessed as nematode mortality at 0.5% under dark conditions measured 24 hr post dose by stereoscopic microscopy; format: functional; summary of the method: as §2
# Heterodera zeae [34] = experiment: Nematicidal activity against Heterodera zeae infective stage larvae assessed as nematode mortality at 1% under dark conditions measured 5 to 60 min post dose by stereoscopic microscopy; format: functional, organism-based; summary of the method: as §1
# Heterodera zeae [35] = experiment: Nematicidal activity against Heterodera zeae infective stage larvae assessed as nematode mortality at 1% under light conditions measured 24 hr post dose by stereoscopic microscopy; format: functional; summary of the method: as §2
# Heterodera zeae [36] = experiment: Nematicidal activity against Heterodera zeae infective stage larvae assessed as nematode mortality at 0.125% under dark conditions measured 5 to 60 min post dose by stereoscopic microscopy; format: functional, organism-based; summary of the method: as §1
Compound,Activity (Heterodera zeae [1]),mortality (Heterodera zeae [2]),mortality (Heterodera zeae [3]),mortality (Heterodera zeae [4]),Activity (Heterodera zeae [5]),mortality (Heterodera zeae [6]),mortality (Heterodera zeae [7]),mortality (Heterodera zeae [8]),mortality (Heterodera zeae [9]),Activity (Heterodera zeae [10]),Activity (Heterodera zeae [11]),Activity (Heterodera zeae [12]),Activity (Heterodera zeae [13]),mortality (Heterodera zeae [14]),mortality (Heterodera zeae [15]),mortality (Heterodera zeae [16]),mortality (Heterodera zeae [17]),mortality (Heterodera zeae [18]),Activity (Heterodera zeae [19]),mortality (Heterodera zeae [20]),also measured
COc1c(O[C@@H]2O[C@H](CO)[C@@H](O)[C@H](O)[C@H]2O)cc2oc(-c3ccc(O)c(O)c3)c(O)c(=O)c2c1O [PATULITRIN],inactive,50%,40%,50%,inactive,0%,10%,0%,0%,inactive,inactive,inactive,inactive,0%,10%,20%,20%,40%,inactive,0%,mortality (Heterodera zeae [21]): 20%; mortality (Heterodera zeae [22]): 20%; mortality (Heterodera zeae [23]): 0%; mortality (Heterodera zeae [24]): 10%; mortality (Heterodera zeae [25]): 0%; mortality (Heterodera zeae [26]): 20%; mortality (Heterodera zeae [27]): 0%; Activity (Heterodera zeae [28]): inactive; mortality (Heterodera zeae [29]): 0%; Activity (Heterodera zeae [30]): inactive; Activity (Heterodera zeae [31]): inactive; mortality (Heterodera zeae [32]): 50%; mortality (Heterodera zeae [33]): 0%; Activity (Heterodera zeae [34]): inactive; mortality (Heterodera zeae [35]): 0%; Activity (Heterodera zeae [36]): inactive
O=C(O)c1ccc(O)cc1 [PARABEN],inactive,100%,40%,70%,inactive,40%,50%,0%,40%,inactive,inactive,inactive,inactive,10%,40%,40%,50%,50%,inactive,0%,mortality (Heterodera zeae [21]): 50%; mortality (Heterodera zeae [22]): 40%; mortality (Heterodera zeae [23]): 0%; mortality (Heterodera zeae [24]): 40%; mortality (Heterodera zeae [25]): 0%; mortality (Heterodera zeae [26]): 50%; mortality (Heterodera zeae [27]): 0%; Activity (Heterodera zeae [28]): inactive; mortality (Heterodera zeae [29]): 0%; Activity (Heterodera zeae [30]): inactive; Activity (Heterodera zeae [31]): inactive; mortality (Heterodera zeae [32]): 50%; mortality (Heterodera zeae [33]): 0%; Activity (Heterodera zeae [34]): inactive; mortality (Heterodera zeae [35]): 0%; Activity (Heterodera zeae [36]): inactive
COc1ccc(C(=O)O)cc1 [p-ANISIC ACID],inactive,80%,60%,90%,inactive,40%,40%,50%,10%,inactive,inactive,inactive,inactive,20%,40%,50%,50%,80%,inactive,30%,mortality (Heterodera zeae [21]): 50%; mortality (Heterodera zeae [22]): 20%; mortality (Heterodera zeae [23]): 30%; mortality (Heterodera zeae [24]): 50%; mortality (Heterodera zeae [25]): 10%; mortality (Heterodera zeae [26]): 80%; mortality (Heterodera zeae [27]): 10%; Activity (Heterodera zeae [28]): inactive; mortality (Heterodera zeae [29]): 10%; Activity (Heterodera zeae [30]): inactive; Activity (Heterodera zeae [31]): inactive; mortality (Heterodera zeae [32]): 50%; mortality (Heterodera zeae [33]): 50%; Activity (Heterodera zeae [34]): inactive; mortality (Heterodera zeae [35]): 40%; Activity (Heterodera zeae [36]): inactive
CCCCCCCCCCCCCCCCO [CETYL ALCOHOL],inactive,100%,80%,100%,inactive,80%,40%,70%,0%,inactive,inactive,inactive,inactive,0%,50%,80%,80%,100%,inactive,0%,mortality (Heterodera zeae [21]): 80%; mortality (Heterodera zeae [22]): 50%; mortality (Heterodera zeae [23]): 60%; mortality (Heterodera zeae [24]): 40%; mortality (Heterodera zeae [25]): 0%; mortality (Heterodera zeae [26]): 80%; mortality (Heterodera zeae [27]): 0%; Activity (Heterodera zeae [28]): inactive; mortality (Heterodera zeae [29]): 0%; Activity (Heterodera zeae [30]): inactive; Activity (Heterodera zeae [31]): inactive; mortality (Heterodera zeae [32]): 100%; mortality (Heterodera zeae [33]): 60%; Activity (Heterodera zeae [34]): inactive; mortality (Heterodera zeae [35]): 70%; Activity (Heterodera zeae [36]): inactive
O=c1c(O)c(-c2ccc(O)c(O)c2)oc2cc(O)cc(O)c12 [QUERCETIN],inactive,70%,70%,70%,inactive,50%,80%,50%,50%,inactive,inactive,inactive,inactive,40%,50%,50%,50%,70%,inactive,40%,mortality (Heterodera zeae [21]): 70%; mortality (Heterodera zeae [22]): 50%; mortality (Heterodera zeae [23]): 50%; mortality (Heterodera zeae [24]): 40%; mortality (Heterodera zeae [25]): 40%; mortality (Heterodera zeae [26]): 50%; mortality (Heterodera zeae [27]): 40%; Activity (Heterodera zeae [28]): inactive; mortality (Heterodera zeae [29]): 40%; Activity (Heterodera zeae [30]): inactive; Activity (Heterodera zeae [31]): inactive; mortality (Heterodera zeae [32]): 80%; mortality (Heterodera zeae [33]): 40%; Activity (Heterodera zeae [34]): inactive; mortality (Heterodera zeae [35]): 50%; Activity (Heterodera zeae [36]): inactive
